In ChEMBL document CHEMBL1138602, “Discovery of sodium 6-[(5-chloro-2-{[(4-chloro-2-fluorophenyl)methyl]oxy}phenyl)methyl]-2-pyridinecarboxylate (GSK269984A) an EP(1) receptor antagonist for the treatment of inflammatory pain” (Bioorg Med Chem Lett, 2009):

Tests used:
[1] = Volume of distribution at steady state in Beagle dog at 1 mg/kg administered by intravenous infusion for 1 hr; assay type: ADME, organism-based, Canis lupus familiaris; set-up: dose 1 mg/kg, route intravenous; conditions: in vivo, read-out: Vdss
[2] = Volume of distribution at steady state in cynomolgus monkey at 1 mg/kg administered by intravenous infusion for 1 hr; assay type: ADME, organism-based, Macaca fascicularis; set-up: dose 1 mg/kg, route intravenous; conditions: in vivo, read-out: Vdss
[3] = molecular target: Prostaglandin F2-alpha receptor (Homo sapiens, UniProt P43088); experiment: Inhibition of FP receptor
[4] = Drug level in brain of complete Freund's adjuvant-induced rat inflammatory pain model at 10 mg/kg, po administered after 23 hrs of adjuvant challenge measured after 1 hr; assay type: ADME, organism-based; set-up: dose 10 mg/kg, route oral; conditions: brain, read-out: Drug uptake
Summary of the method: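 CFA rat study: oral doses of 1, 3 or 10 mg/kg given 23 h after intraplantar adjuvant, samples 1 h post-dose. Blood values are the mean from seven animals. Brain values are the mean from three animals.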

[5] = test system: Hepatocyte; experiment: Intrinsic clearance in human hepatocytes measured per gram of liver at 0.15 to 0.2 X 10^6 cells/ml cell density; assay type: ADME, cell-based
Summary of the method: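 Intrinsic clearance in hepatocytes expressed as mL/min/g liver. Cell densities were 0.15–0.2 × 10^6 cells/mL or 0.54–0.7 × 10^6 cells/mL.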

[6] = Oral bioavailability in Beagle dog at 3 mg/kg; assay type: ADME, organism-based, Canis lupus familiaris; conditions: in vivo
Summary of the method: (§1)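 Single oral dose of 3 mg/kg in 1% (w/v) methylcellulose vehicle. Rats were male Sprague-Dawley; dogs were beagle. Bioavailability (Fpo) determined.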

[7] = Solubility in FaSSIF after 0.5 hrs; assay type: physicochemical
Summary of the method: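 Solubility determined in water, FaSSIF and FeSSIF, all read at the 0.5 h time point.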

[8] = Oral bioavailability in Sprague-Dawley rat at 3 mg/kg; assay type: ADME, organism-based; conditions: in vivo; summary of the method: as §1
[9] = Clearance in Beagle dog blood at 1 mg/kg administered by intravenous infusion for 1 hr; assay type: ADME, organism-based, Canis lupus familiaris; set-up: dose 1 mg/kg, route intravenous
Summary of the method: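 Intravenous administration as a 1 h infusion of a 1 mg/kg dose. Rats were male Sprague-Dawley; dogs were beagle; monkeys were cynomolgus. Blood clearance, Vss and half-life determined.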

[10] = test system: Rattus norvegicus; experiment: Antianalgesic activity against complete Freund's adjuvant induced inflammatory pain in rat assessed as reversal of hypersensitivity dosed as po bid for 5 days measured after 1 hr on day 5; assay type: functional
[11] = Ratio of drug level in brain to blood in complete Freund's adjuvant induced rat inflammatory pain model at 10 mg/kg, po bid for 5 days measured after 1 hr on day 5
[12] = molecular target: Cytochrome P450 2D6 (Homo sapiens, UniProt P10635); experiment: Inhibition of human CYP2D6; assay type: ADME
Summary of the method: (§2)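 Inhibition of metabolism of fluorometric substrates (Cypex protocol); IC50 values are the mean of three experiments ± standard deviation.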

[13] = molecular target: T1, Thromboxane A2 receptor (Homo sapiens, UniProt P21731); experiment: Inhibition of TP receptor
T1 sequence (P21731 whole entry): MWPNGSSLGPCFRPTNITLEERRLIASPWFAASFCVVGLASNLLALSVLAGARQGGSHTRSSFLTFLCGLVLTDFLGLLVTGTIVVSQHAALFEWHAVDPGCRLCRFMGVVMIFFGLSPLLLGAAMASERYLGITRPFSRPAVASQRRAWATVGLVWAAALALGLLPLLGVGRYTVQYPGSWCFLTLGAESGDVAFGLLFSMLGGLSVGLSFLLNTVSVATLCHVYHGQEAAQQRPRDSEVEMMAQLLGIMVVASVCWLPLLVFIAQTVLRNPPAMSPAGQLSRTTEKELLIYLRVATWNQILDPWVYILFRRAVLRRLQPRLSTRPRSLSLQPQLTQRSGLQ

[14] = molecular target: Prostaglandin E2 receptor EP4 subtype (Homo sapiens, UniProt P35408); experiment: Inhibition of EP4 receptor
[15] = molecular target: T2, Cytochrome P450 1A2 (Homo sapiens, UniProt P05177); experiment: Inhibition of human CYP1A2; assay type: ADME; summary of the method: as §2
T2 sequence (P05177 whole entry): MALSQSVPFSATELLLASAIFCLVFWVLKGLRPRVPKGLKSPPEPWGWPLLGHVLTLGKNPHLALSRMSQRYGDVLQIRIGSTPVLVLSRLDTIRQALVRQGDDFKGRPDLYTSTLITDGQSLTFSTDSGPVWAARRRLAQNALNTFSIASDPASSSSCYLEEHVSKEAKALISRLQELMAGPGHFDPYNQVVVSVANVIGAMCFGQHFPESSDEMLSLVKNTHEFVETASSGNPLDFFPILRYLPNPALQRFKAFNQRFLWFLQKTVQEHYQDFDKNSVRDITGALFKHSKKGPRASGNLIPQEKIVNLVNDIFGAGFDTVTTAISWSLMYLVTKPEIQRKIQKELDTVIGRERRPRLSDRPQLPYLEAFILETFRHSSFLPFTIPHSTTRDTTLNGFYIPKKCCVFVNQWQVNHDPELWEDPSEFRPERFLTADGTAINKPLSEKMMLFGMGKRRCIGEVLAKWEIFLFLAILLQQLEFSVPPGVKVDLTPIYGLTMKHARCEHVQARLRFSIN

[16] = Drug level in rat brain at 0.5 mg/kg/hr administered by infusion for 1 hrs; assay type: ADME, organism-based; conditions: intravenous, read-out: Drug uptake
Summary of the method: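 Rat given a 1 h infusion; blood and brain concentrations measured.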

[17] = Ratio of drug level in brain to blood in complete Freund's adjuvant-induced rat inflammatory pain model at 3 mg/kg, po administered after 23 hrs of adjuvant challenge measured after 1 hr; assay type: ADME, organism-based; set-up: dose 3 mg/kg, route oral; conditions: brain and blood
Summary of the method: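 Rat CFA inflammatory pain model: oral dosing at 1, 3 or 10 mg/kg 23 h after intraplantar adjuvant; blood and brain sampled 1 h post-dose from the same animal; Br:Bl ratio is the mean from three animals.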

[18] = molecular target: Cytochrome P450 3A4 (Homo sapiens, UniProt P08684); experiment: Inhibition of human CYP3A4; assay type: ADME; summary of the method: as §2
[19] = molecular target: T3, Prostaglandin E2 receptor EP1 subtype (Homo sapiens, UniProt P34995); experiment: Antagonist activity at human recombinant EP1 receptor expressed in CHO cells assessed as inhibition of PGE2-mediated intracellular calcium mobilization by FLIPR method; assay type: functional, cell-based
T3 sequence (P34995 whole entry): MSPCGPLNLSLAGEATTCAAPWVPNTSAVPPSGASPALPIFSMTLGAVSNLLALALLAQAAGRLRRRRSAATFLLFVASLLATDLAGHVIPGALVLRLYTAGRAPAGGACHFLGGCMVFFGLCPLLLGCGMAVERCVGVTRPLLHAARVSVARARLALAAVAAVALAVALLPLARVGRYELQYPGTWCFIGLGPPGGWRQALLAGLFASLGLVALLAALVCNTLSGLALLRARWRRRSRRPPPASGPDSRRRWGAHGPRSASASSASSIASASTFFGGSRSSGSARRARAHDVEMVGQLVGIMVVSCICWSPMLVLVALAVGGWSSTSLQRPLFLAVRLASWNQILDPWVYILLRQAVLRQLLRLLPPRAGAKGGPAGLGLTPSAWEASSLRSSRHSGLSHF
Summary of the method: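 CHO cells recombinantly overexpressing human EP1 receptor; antagonism measured as block of PGE2-mediated intracellular Ca2+ mobilization. Values are the mean of at least three experiments with standard deviations.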

[20] = molecular target: T3, Prostaglandin E2 receptor EP1 subtype; experiment: Antagonist activity at human recombinant EP1 receptor expressed in CHO cells assessed as luciferase activity by Schild assay; assay type: functional, cell-based; conditions: read-out: pA2 (converted)

Sequence of Prostaglandin E2 receptor EP4 subtype (P35408 whole entry): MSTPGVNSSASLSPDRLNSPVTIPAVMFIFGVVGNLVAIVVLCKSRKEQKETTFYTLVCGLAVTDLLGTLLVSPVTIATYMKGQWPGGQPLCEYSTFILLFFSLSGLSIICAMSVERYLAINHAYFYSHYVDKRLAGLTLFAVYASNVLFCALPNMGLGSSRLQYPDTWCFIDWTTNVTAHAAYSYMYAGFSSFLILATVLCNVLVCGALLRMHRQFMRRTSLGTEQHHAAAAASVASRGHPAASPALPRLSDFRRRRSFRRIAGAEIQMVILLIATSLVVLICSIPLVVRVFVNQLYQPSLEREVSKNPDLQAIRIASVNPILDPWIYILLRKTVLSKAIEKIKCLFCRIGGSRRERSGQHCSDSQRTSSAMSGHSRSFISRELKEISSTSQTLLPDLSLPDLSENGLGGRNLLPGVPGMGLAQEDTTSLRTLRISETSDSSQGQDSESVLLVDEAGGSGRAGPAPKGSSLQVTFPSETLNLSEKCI
Sequence of Prostaglandin F2-alpha receptor (P43088 whole entry): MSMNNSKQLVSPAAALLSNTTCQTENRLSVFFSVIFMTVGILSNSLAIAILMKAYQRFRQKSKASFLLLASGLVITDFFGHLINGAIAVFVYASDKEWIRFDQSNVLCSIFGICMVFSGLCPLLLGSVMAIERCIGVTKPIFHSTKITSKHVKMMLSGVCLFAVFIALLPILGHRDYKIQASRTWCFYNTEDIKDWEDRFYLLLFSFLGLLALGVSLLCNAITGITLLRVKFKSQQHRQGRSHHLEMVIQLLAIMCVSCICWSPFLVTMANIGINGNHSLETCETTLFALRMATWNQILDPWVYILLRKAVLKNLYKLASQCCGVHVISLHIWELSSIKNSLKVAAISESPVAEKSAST
Sequence of Cytochrome P450 3A4 (P08684 whole entry): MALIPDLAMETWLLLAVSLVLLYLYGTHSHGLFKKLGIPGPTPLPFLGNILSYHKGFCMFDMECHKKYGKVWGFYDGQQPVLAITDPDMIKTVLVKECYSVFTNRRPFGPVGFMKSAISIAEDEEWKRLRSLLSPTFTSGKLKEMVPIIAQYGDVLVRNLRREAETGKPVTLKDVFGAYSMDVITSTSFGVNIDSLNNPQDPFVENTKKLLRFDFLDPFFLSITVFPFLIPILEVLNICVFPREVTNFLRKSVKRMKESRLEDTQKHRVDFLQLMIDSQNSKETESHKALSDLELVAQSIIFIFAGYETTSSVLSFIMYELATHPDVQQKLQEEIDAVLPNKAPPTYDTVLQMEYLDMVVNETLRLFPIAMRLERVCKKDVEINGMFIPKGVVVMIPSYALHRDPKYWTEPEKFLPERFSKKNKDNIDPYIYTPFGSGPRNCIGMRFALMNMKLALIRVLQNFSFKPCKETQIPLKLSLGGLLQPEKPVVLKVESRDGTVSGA
Sequence of Cytochrome P450 2D6 (P10635 whole entry): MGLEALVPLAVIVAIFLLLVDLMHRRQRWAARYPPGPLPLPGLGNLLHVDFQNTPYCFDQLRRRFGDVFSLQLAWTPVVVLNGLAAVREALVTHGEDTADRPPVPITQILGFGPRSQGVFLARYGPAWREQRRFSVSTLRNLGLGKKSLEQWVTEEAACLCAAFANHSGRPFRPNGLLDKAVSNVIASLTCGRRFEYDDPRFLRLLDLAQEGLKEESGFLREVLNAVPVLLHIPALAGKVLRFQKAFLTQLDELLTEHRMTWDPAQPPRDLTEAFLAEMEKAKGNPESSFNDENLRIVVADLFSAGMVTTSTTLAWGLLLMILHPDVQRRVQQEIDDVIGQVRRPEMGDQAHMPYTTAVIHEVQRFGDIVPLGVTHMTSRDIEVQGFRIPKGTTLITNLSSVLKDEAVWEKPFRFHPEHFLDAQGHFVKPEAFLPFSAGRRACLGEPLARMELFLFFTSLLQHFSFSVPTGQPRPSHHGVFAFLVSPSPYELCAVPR

Vd [1]: 0.6 L/kg | Vd [2]: 0.6 L/kg | IC50 [3]: > 10 µM | concentration at 1 h [4]: 501 nM | CL [5]: 3.7 mL/min/g | bioavailability [6]: 39% | solubility at 0.5 h [7]: 60 µg/mL | bioavailability [8]: 94% | clearance [9]: 18 mL/min/kg | Kp at 1 h [11]: 0.41 | IC50 [12]: > 100 µM | Ki [13]: 0.01 µM | IC50 [14]: > 10 µM | IC50 [15]: 20 µM | concentration at 1 h [16]: 374 nM | Kp at 1 h [17]: 0.37 | IC50 [18]: ≥ 100 µM | Ki [19]: 0.00794 µM | Kb [20]: 0.00794 µM
Structure (SMILES): O=C([O-])c1cccc(Cc2cc(Cl)ccc2OCc2ccc(Cl)cc2F)n1.[Na+]
ED50 [10]: 3 mg/kg
